Bioassay records: PubChem BioAssay, several laboratories
Hits are enriched below; roughly 2% of the tested compounds scored in any of these assays.
PABP FP inh = blocks human PABP binding to poly(A) RNA | P11940 | fluorescence polarization | inhibition, % at 35 µM | 1% of 290,000 active | AID 2014;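 also: calls also rest on retests at 20 µM and on dose response follow-up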
Target sequence (P11940 whole entry, looked up): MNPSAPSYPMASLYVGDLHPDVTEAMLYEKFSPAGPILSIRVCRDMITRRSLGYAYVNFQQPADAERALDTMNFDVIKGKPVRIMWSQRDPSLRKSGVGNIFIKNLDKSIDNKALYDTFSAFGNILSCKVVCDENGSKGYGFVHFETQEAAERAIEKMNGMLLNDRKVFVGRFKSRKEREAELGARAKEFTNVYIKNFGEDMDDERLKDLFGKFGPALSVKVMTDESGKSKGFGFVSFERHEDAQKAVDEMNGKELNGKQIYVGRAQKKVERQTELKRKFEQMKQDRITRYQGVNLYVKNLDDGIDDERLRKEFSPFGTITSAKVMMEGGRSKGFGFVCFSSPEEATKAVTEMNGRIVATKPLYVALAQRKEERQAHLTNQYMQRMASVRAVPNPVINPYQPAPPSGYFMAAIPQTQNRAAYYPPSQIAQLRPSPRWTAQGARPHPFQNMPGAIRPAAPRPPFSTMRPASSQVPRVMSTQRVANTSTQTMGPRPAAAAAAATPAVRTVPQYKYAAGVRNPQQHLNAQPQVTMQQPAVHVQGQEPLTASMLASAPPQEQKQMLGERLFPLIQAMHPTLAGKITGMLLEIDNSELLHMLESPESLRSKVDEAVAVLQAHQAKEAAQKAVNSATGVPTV
FID counter = displaces DNA intercalator in HCV helicase counter-screen; inhibition, % at 7.9 µM; DNA fluorescent intercalator displacement, fluorescence; 0.17% of 290,000 active; AID 1845; in the data active = inhibition above about 37%;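 also: higher means more ethidium bromide displaced from hairpin DNA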
HCV NS3 hel inh = inhibitors of Hepatitis C virus NS3 helicase | NS3 helicase DNA unwinding, Cy5 molecular beacon fluorescence | inhibition, % at 10.9 µM | 0.56% of 290,000 active;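 active = inhibition above the mean of all tested compounds plus 3 SD, set per campaign, cut at about 35% in these data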
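Compound dosing – single dose, 10.9 µM nominal final, DMSO 0.8% final · System – NS3 helicase fragment of HCV · Buffer or medium – MOPS pH 6.5, MgCl2, DTT, Tween20, BSA · Signal – Cy5 beacon fluorescence read at start and 1 h · Also added – annealed dual-labelled DNA beacon duplex, ATP-started · Schedule – 1 h at 25 °C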
PABP1 MLLE inh = inhibitors of microRNA-mediated deadenylation, human PABP1 MLLE binding; GST-MLLE / FITC-PAM2 fluorescence polarization; P11940; 0.36% of 360,000 active; inhibition, % at 20 µM; AID 588489; in the data active = inhibition above about 35%, passing the limit was not always enough
core dimer inh = HCV core protein dimerization inhibition; TR-FRET GST/Flag-core106 dimerization, 1536-well; inhibition, % at 5 µM; 0.33% of 300,000 active;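 active = inhibition above the mean of all tested compounds plus 3 SD, set per screening campaign, cut at about 45% in these data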
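Assay system: Tagged HCV core106 pair (GST and Flag) | Buffer or medium: KF-containing HEPES buffer, pH 7.45, DTT, CHAPS, BSA | Also added: Eu donor and XL665 acceptor anti-tag antibodies | Dosing: One concentration, 5 µM, in 0.5% DMSO | Timing: 4 h at 22.5 °C | Technique: TR-FRET 671 and 617 nm emission | Repeats: Singlicate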
eIF4H FP inh = inhibitors of RNA binding by human eIF4H. Q15056. eIF4H fluorescence polarization binding assay. inhibition, % at 35 µM. 0.94% of 290,000 active. AID 2012;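 also: calls also rest on retests at 20 µM and on dose response follow-up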
Each line names hits and unclear results; the compound was inactive in the other large screens. Unless noted, no rule for the calls is given here.

Cc1cc(C)c(C)c(OCCNCc2ccccc2)c1	none
Cc1cc(NC(=O)CSC2=NCCS2)no1	PABP1 MLLE inh 44
C#CCOCCOCCOCCNc1nc(N2CCN(C(=O)C([C@@H](C)CC)n3cc(C(N)COC(=O)C(F)(F)F)nn3)CC2)nc(N2CCN(C(=O)[C@H](CCCCN)n3cc(C(N)[C@H](C)CC)nn3)CC2)n1 (some centres undefined)	none (no result: PABP FP inh, FID counter, HCV NS3 hel inh, PABP1 MLLE inh, eIF4H FP inh)
CNC(=O)C1Cc2ccccc2CN1S(=O)(=O)c1cccs1 (centres undefined)	none
CC(C)C(NC(=O)c1ccc(C(C)(C)C)cc1)C(=O)NCC(c1ccccc1)N(C)C (centres undefined)	FID counter 36.8
O=C(CSc1nnc2c3ccccc3c3ccccc3c2n1)Nc1ccccc1F	eIF4H FP inh 85
C/C(=N/NC(=O)CN(c1ccccc1)S(=O)(=O)c1ccccc1)c1ccccc1O	none
Cc1ccccc1Nc1nnc(SCC(=O)NC(=O)NCc2ccco2)s1	eIF4H FP inh 59.1
CN(C)c1ccc(NC(=O)C[n+]2ccccc2)cc1	none
COc1cc(C(=O)NS(=O)(=O)c2ccccc2C)ccc1Cc1cn(C)c2ccc(NC(=O)OC3CCCC3)cc12	eIF4H FP inh 45.4 (no result: PABP1 MLLE inh)
CC(=O)Nc1cccc(NC(=O)c2cc(-c3ccccn3)nc3ccc(Cl)cc23)c1	PABP FP inh 25.6
COC(=O)c1c(NC(=O)CN2CCN(c3ncccn3)CC2)sc(C(N)=O)c1C	none
ON/C=N/C(=S)Nc1ncc(C(F)(F)F)cc1Cl	PABP1 MLLE inh 38
COc1cc(CNCCCN2CCOCC2)cc(Br)c1OCc1ccc(Cl)cc1	FID counter 42
Cc1ccc(OCC(O)Cn2c(=N)n(Cc3ccccc3)c3ccccc32)cc1 (centres undefined)	none
CN(Cc1ccccc1)C(=O)c1csc([C@@H]2C[C@H](O)[C@@H](CO)O2)n1	none (no result: PABP FP inh, FID counter, HCV NS3 hel inh, core dimer inh, eIF4H FP inh)
CCOC(=O)/C=C(\C)Sc1cc(=O)oc2ccccc12	none
O=C(N/N=C/c1cccn1-c1cccc(C(=O)O)c1)Nc1ccccc1	PABP FP inh active, eIF4H FP inh inconclusive
O=C(OCc1nc2ccccc2s1)c1ccc(Br)o1	PABP FP inh 70, eIF4H FP inh 7.1
CCCNC(=O)C1(C)CCCN(C(=O)COc2ccc(C(C)(C)C)cc2)C1 (centres undefined)	none (no result: PABP FP inh, FID counter, HCV NS3 hel inh, core dimer inh, eIF4H FP inh)
N#C/C(=C\c1cc(O)c(O)c(O)c1)C(N)=O	PABP FP inh 29.8, eIF4H FP inh 53.5
O=c1[nH][nH]c(=S)n1C1CCCCC1	none (no result: PABP1 MLLE inh)
Cc1cc(O)cc(O)c1/C=N/NC(=O)c1ccc2c(c1)OCCO2	PABP1 MLLE inh 49.1 (no result: PABP FP inh, FID counter, HCV NS3 hel inh, core dimer inh, eIF4H FP inh)
O=C(Nc1nc(-c2cccs2)c(-c2ccccc2)s1)c1ccco1	none
COc1ccc(OCC(O)Cn2c(=N)n(Cc3ccccc3)c3ccccc32)cc1 (centres undefined)	FID counter 48
CN(C)c1ccc(Cl)cc1N	eIF4H FP inh 69.1
CC(C)=C[C@H]1C[C@H](C)[C@H]2CC[C@H](C)c3c(O[C@@H]4O[C@@H](C)[C@@H](O)[C@@H](O)[C@@H]4O)c(O)c(C)c1c32	none (no result: PABP FP inh, FID counter, HCV NS3 hel inh, core dimer inh, eIF4H FP inh)
CCS(=O)(=O)N1Cc2ccccc2CC1C(=O)Nc1nnc(SCc2c(Cl)cccc2Cl)s1 (centres undefined)	none
CCc1c(O)nc(SCc2nc3ccccc3c(=O)[nH]2)[nH]c1=O	PABP FP inh 54, PABP1 MLLE inh 39, eIF4H FP inh active
CC(Cc1c[nH]c2ccccc12)C(=O)NCc1ccco1 (centres undefined)	eIF4H FP inh 99.0
COCCn1c(C)cc(C(=O)COC(=O)c2ccc(NC(=O)CC#N)cc2)c1C	PABP FP inh inconclusive, core dimer inh 68.2, eIF4H FP inh inconclusive
COc1ccccc1-n1c(SCC(=O)Nc2cccc3ccccc23)nc(O)cc1=O	none
O=c1c2c([nH]c3ccccc13)CCC2	none
CCN1CSC(=S)N(Cc2ccccc2)C1	none
CC(C)CNC(=O)C1(C)CCN1C(=O)c1ccc(C(C)(C)C)cc1 (centres undefined)	none (no result: PABP FP inh, FID counter, HCV NS3 hel inh, core dimer inh, eIF4H FP inh)
O=C(NCCc1ccccc1F)C1CC(=O)N(c2ccc3c(c2)OCCO3)C1 (centres undefined)	none (no result: PABP FP inh, FID counter, HCV NS3 hel inh, core dimer inh, eIF4H FP inh)
COc1cccc(Nc2nnc(SCC3CCCCO3)s2)c1 (centres undefined)	none
COC(=O)C(C(=O)OC)=C(/C=C/N(C)C)N(C)C	none
OC(c1ccccc1)c1nc(-c2ccc(F)c(Cl)c2)cs1 (centres undefined)	none (no result: PABP FP inh, FID counter, HCV NS3 hel inh, core dimer inh, eIF4H FP inh)
O=C1CCNc2cc3ccccc3cc21	PABP FP inh 75, eIF4H FP inh 82
CCN(CC)c1ccc(-c2nn3c(-c4n[nH]c5c4CCC5)nnc3s2)cc1	none
CCO/C=C1\C(=O)N(CC)c2ccccc21	PABP FP inh 70, eIF4H FP inh active
O=C(O)c1ccc2c(c1)C1C=CCC1C(c1cc3c(cc1Br)OCO3)N2 (centres undefined)	none
C#CCOCCOCCOCCNc1nc(N2CCN(C(=O)[C@H]([C@@H](C)CC)n3cc([C@@H](N)Cc4ccc(O)cc4)nn3)CC2)nc(N2CCN(C(=O)[C@H]([C@@H](C)CC)n3cc([C@@H](N)CC(C)C)nn3)CC2)n1	FID counter 47.4
C#CCOCCOCCOCCNc1nc(N2CCN(C(=O)C([C@@H](C)CC)n3cc(C(N)CC(C)C)nn3)CC2)nc(N2CCN(C(=O)[C@H](CCC(=O)O)n3cc(C(N)CC(C)C)nn3)CC2)n1 (some centres undefined)	none
CCn1c2ccccc2c2cc(NC(=O)COC(=O)c3ccc(NC(=O)CC#N)cc3)ccc21	core dimer inh 73.5 (no result: PABP FP inh, FID counter, HCV NS3 hel inh, eIF4H FP inh)
Cc1nc2c(c(=O)n1CCC1=CCCCC1)c1nc3ccccc3nc1n2/N=C/c1ccco1	PABP FP inh 67.9, eIF4H FP inh 68.2
CS(=O)(=O)c1cccc(C(=O)Nc2nnc(C3=COCCO3)o2)c1	PABP1 MLLE inh 41 (no result: PABP FP inh, FID counter, HCV NS3 hel inh, eIF4H FP inh)
Cc1cccc2sc(N(CCCN(C)C)C(=O)c3sc4ccccc4c3Cl)nc12	none
